Data published in ChEMBL document CHEMBL4177769, “Highly Selective and Potent Ectonucleotide Pyrophosphatase-1 (NPP1) Inhibitors Based on Uridine 5'-Pα,α-Dithiophosphate Analogues” (J Med Chem, 2018).
The source made the active and inactive calls. No cut-off for these calls is given here.

Legend:
[1] = Drug level treated with UTP 5'-O-Palpha,alpha-dithiophosphate at 2 mM at pH 11.7 at room temperature after 25 days by 31P NMR method; format: physicochemical; details: pH 11.7, 600 h, 2000 µM
[2] = Drug level treated with diuridine 5'-O-Palpha,alpha,5''-O-Palpha,alpha-tetrathiotetraphosphate at 2 mM at pD 12.6 at room temperature after 16 days by 31P NMR method; format: physicochemical; details: 384 h, 2000 µM
[3] = Drug level treated with UTP 5'-O-Palpha,alpha-dithiophosphate-beta,gamma-methylene at 2 mM at pH 11.7 at room temperature after 25 days by 31P NMR method; format: physicochemical; details: pH 11.7, 600 h, 2000 µM
[4] = Drug metabolism at 2 mM at basic pH after 5 days by 31P NMR method; format: physicochemical; details: read-out: Drug metabolism
[5] = Drug metabolism at 2 mM at pH 1.7 at room temperature after 20 days by 31P NMR method; format: physicochemical; details: read-out: Drug metabolism
[6] = Drug metabolism at 2 mM at acidic pH after 5 days by 31P NMR method; format: physicochemical; details: read-out: Drug metabolism
[7] = Drug metabolism at 2 mM at pH 11.7 at room temperature after 20 days by 31P NMR method; format: physicochemical; details: read-out: Drug metabolism
[8] = target: T1, Ectonucleotide pyrophosphatase/phosphodiesterase family member 1 (Homo sapiens) (UniProt P22413); assay: Inhibition of human NPP1 at 100 uM using pNP-TMP as substrate preincubated for 3 mins followed by substrate addition measured after 15 mins relative to control
T1 sequence (whole entry): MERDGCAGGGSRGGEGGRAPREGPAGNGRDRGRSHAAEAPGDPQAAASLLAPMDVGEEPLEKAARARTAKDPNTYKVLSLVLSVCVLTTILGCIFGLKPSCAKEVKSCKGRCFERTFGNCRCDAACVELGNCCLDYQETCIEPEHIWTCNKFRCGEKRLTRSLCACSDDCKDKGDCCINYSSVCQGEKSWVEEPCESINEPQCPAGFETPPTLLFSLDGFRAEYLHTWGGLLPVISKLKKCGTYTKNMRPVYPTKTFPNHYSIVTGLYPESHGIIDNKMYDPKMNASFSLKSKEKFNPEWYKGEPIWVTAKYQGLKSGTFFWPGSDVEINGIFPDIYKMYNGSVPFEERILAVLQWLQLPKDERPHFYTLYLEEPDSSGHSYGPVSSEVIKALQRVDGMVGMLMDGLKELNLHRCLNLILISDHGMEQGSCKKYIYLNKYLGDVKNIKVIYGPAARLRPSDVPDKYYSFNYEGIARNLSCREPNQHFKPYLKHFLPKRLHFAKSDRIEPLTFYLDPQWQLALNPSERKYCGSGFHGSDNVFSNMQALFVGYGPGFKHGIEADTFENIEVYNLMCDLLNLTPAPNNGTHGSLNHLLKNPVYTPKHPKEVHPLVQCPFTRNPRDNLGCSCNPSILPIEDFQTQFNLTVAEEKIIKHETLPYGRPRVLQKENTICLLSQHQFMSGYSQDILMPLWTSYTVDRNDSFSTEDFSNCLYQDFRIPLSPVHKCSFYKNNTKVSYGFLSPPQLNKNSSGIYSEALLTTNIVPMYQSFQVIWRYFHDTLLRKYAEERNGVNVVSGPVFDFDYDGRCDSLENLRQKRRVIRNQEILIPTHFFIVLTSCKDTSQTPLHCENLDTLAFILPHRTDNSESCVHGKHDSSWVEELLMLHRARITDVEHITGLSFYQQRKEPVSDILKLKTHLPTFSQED
Outline: (§1)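 Human NPP1 (4−5 μg) or NPP3 (12−14 μg) cell lysate in mM 1 CaCl2, 140 NaCl, 5 KCl, 50 Tris pH 8.5, 37 °C. Compound at 100 μM, 3 min preincubation, 100 μM pNP-TMP substrate. p-Nitrophenol read at 405 nm after 15 min. Blank with enzyme added at end subtracted. Activity without compound taken as 100%. At least two independent experiments in triplicate.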

[9] = target: P2Y purinoceptor 2 (Homo sapiens) (UniProt P41231); assay: Agonist activity at recombinant human P2RY2 expressed in AD293 cells assessed as increase in intracellular calcium levels by Fluo-4/AM dye-based spectrofluorometer; format: functional, cell-based
Outline: (§2)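 Human P2Y2, P2Y4 or P2Y6 receptor stably expressed in AD293 cells. Compound at 100 μM. Agonism read as change in intracellular calcium (Δ[Ca2+]i), with UDP or UTP as control.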

[10] = target: T2, Ectonucleoside triphosphate diphosphohydrolase 3 (Homo sapiens) (UniProt O75355); assay: Inhibition of human NTPDase3 at 100 uM using ATP as substrate preincubated for 3 mins followed by substrate addition measured after 10 mins by malachite green reagent-based assay
T2 sequence (whole entry): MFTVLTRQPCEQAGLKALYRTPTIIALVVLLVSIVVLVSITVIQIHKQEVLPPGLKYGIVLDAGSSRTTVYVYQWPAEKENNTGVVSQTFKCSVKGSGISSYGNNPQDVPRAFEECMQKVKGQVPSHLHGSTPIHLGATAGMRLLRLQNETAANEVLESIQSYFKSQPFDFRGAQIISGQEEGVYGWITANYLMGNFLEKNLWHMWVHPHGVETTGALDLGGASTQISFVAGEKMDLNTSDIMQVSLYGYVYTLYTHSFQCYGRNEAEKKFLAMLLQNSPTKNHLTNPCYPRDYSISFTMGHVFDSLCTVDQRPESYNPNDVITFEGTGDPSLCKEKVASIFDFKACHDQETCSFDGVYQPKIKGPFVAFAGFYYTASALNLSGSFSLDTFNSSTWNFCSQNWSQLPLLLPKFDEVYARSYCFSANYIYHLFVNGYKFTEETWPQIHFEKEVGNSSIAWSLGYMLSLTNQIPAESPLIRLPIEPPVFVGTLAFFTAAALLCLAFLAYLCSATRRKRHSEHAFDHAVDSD
Outline: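 Compound at 100 μM, 3 min preincubation, 100 μM ATP, 10 min. Stopped with malachite green; Pi read at 630 nm. Blank with enzyme added after stop subtracted. Activity with ATP alone taken as 100%.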

[11] = Stability of the compound assessed as air oxidation at room temperature at 1.8 mM after 3 weeks by 31P NMR method; format: physicochemical; details: 504 h, 1800 µM
[12] = target: T3, Ectonucleotide pyrophosphatase/phosphodiesterase family member 3 (Homo sapiens) (UniProt O14638); assay: Inhibition of human NPP3 at 100 uM using pNP-TMP as substrate preincubated for 3 mins followed by substrate addition measured after 15 mins; outline: as §1
T3 sequence (whole entry): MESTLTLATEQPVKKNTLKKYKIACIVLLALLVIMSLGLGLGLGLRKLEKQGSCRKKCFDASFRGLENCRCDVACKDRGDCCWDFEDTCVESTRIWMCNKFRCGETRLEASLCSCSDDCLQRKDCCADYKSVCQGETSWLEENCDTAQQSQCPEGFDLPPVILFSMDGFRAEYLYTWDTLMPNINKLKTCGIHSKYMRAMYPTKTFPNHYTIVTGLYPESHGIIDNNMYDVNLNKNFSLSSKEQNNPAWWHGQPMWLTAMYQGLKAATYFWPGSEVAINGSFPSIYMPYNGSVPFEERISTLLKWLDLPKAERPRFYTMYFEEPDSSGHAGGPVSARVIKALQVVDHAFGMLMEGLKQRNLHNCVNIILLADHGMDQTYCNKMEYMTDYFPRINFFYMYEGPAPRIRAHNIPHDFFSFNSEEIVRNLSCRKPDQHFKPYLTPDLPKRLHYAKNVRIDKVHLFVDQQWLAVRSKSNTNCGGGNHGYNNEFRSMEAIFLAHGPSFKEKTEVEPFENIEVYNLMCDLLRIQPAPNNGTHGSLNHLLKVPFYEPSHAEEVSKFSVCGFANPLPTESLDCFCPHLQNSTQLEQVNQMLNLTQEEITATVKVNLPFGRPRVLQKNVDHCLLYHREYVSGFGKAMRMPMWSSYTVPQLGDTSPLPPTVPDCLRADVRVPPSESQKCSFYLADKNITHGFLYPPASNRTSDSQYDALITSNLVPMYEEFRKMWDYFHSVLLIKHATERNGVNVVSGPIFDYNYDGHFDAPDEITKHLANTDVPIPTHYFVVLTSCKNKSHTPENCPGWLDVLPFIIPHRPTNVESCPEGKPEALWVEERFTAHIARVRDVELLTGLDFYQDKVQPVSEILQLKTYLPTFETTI

[13] = target: P2Y purinoceptor 6 (Homo sapiens) (UniProt Q15077); assay: Agonist activity at recombinant human P2RY6 expressed in AD293 cells assessed as increase in intracellular IP1 levels; format: functional, cell-based
Outline: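 Human P2Y6 receptor stably expressed in AD293 cells. Compound at 100 μM. Gq activation read as accumulation of inositol 1-phosphate (IP1).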

[14] = target: P2Y purinoceptor 4 (Homo sapiens) (UniProt P51582); assay: Agonist activity at recombinant human P2RY4 expressed in AD293 cells assessed as increase in intracellular calcium levels by Fluo-4/AM dye-based spectrofluorometer; format: functional, cell-based; outline: as §2
[15] = target: P2Y purinoceptor 6 (Homo sapiens) (UniProt Q15077); assay: Agonist activity at recombinant human P2RY6 expressed in AD293 cells assessed as increase in intracellular calcium levels by Fluo-4/AM dye-based spectrofluorometer; format: functional, cell-based; outline: as §2
[16] = target: T1, Ectonucleotide pyrophosphatase/phosphodiesterase family member 1 (Homo sapiens); assay: Inhibition of human NPP1 at 100 uM using ATP as substrate preincubated for 3 mins followed by substrate addition measured after 25 mins
Outline: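 Human NPP1 cell lysate in mM 1 CaCl2, 140 NaCl, 5 KCl, 50 Tris pH 8.5, 37 °C. Compound at 100 μM, 3 min preincubation, 100 μM ATP substrate. Stopped after 25 min by heating 2 min at 95 °C. Pyrophosphate measured with a commercial kit.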

[17] = Drug level treated with UTP 5'-O-Palpha,alpha-dithiophosphate-beta,gamma-methylene at 2 mM at pH 1.7 at room temperature after 25 days by 31P NMR method; format: physicochemical; details: pH 1.7, 600 h, 2000 µM
[18] = Half life of the compound at pH 7.4; format: physicochemical
[19] = Drug metabolism at 2 mM at pH 1.7 at room temperature after 28 days by 31P NMR method; format: physicochemical; details: read-out: Drug metabolism

P2Y purinoceptor 6 (Homo sapiens), sequence (Q15077 whole entry): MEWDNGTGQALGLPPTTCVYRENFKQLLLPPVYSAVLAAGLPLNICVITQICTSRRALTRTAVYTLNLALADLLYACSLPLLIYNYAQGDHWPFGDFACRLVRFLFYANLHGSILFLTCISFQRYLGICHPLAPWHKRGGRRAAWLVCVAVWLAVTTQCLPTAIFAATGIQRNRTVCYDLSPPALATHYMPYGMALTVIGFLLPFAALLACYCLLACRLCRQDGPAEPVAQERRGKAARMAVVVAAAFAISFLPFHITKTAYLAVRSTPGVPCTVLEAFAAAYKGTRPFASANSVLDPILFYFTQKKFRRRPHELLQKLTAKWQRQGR
P2Y purinoceptor 2 (Homo sapiens), sequence (P41231 whole entry): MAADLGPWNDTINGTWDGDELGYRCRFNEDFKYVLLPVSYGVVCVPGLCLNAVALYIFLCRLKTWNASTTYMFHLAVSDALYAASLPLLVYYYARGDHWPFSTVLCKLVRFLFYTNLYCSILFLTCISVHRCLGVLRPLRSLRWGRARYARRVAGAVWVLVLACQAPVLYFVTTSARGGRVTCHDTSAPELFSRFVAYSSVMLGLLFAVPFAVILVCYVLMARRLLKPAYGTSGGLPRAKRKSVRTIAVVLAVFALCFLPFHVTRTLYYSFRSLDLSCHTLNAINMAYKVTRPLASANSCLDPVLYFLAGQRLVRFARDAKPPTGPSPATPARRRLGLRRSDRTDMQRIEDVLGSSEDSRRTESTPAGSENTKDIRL
P2Y purinoceptor 4 (Homo sapiens), sequence (P51582 whole entry): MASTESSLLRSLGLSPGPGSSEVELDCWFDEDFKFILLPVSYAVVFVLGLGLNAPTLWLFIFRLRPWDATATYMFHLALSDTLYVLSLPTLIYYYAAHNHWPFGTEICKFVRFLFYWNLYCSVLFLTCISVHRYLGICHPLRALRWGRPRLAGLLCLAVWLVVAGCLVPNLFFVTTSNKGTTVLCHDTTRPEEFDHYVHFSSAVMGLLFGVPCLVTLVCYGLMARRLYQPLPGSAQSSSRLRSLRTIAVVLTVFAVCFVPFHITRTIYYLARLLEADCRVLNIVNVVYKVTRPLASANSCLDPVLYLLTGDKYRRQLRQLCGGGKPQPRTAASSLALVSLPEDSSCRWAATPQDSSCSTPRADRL

O=c1ccn([C@@H]2O[C@H](COP(=O)(O)O)[C@@H](O)[C@H]2O)c(=O)[nH]1
Drug metabolism [1]: Metabolite_Detected

O=c1ccn([C@@H]2O[C@H](COP(O)(=S)S)[C@@H](O)[C@H]2O)c(=O)[nH]1 (some centres undefined)
Drug metabolism [1]: Metabolite_Detected | Drug metabolism [2]: Metabolite_Detected | Drug metabolism [3]: Metabolite_Detected

O=c1ccn([C@@H]2O[C@H](COP(=O)(O)OP(=O)(O)OP(=O)(O)O)[C@@H](O)[C@H]2O)c(=O)[nH]1 [URIDINE TRIPHOSPHATE]
degraded at 120 h, 2000 µM [4]: 8% | degraded at 480 h, 2000 µM [5]: 11% | degraded at 120 h, 2000 µM [6]: 5% | degraded at 480 h, 2000 µM [7]: 10%

O=c1ccn([C@@H]2O[C@H](COP(O)(=S)SCCS)[C@@H](O)[C@H]2O)c(=O)[nH]1 (some centres undefined)
Drug metabolism [1]: Metabolite_Detected | Drug metabolism [3]: Metabolite_Detected

O=c1ccn([C@@H]2O[C@H](COP(=S)(S)OP(=O)(O)OP(=O)(O)OP(=S)(S)OC[C@H]3O[C@@H](n4ccc(=O)[nH]c4=O)[C@H](O)[C@@H]3O)[C@@H](O)[C@H]2O)c(=O)[nH]1 (some centres undefined)
inhibition [8]: 80 to 100% | degraded at 120 h, 2000 µM [4]: 9% | Activity [9]: inactive | inhibition [10]: 24% | Stability [11]: Stable | degraded at 120 h, 2000 µM [6]: 6% | inhibition [12]: 27% | Activity [13]: Active | Activity [14]: inactive | Activity [15]: Active | inhibition [16]: Active

O=P(O)(O)CP(=O)(O)O [MEDRONIC ACID]
Drug metabolism [17]: Metabolite_Detected | Drug metabolism [3]: Metabolite_Detected

OP(O)(=S)S
Drug metabolism [1]: Metabolite_Detected | Drug metabolism [2]: Metabolite_Detected | Drug metabolism [3]: Metabolite_Detected

Nc1nc(SCc2ccccc2)nc2c1ncn2[C@@H]1O[C@H](COP(O)(=S)OP(=O)(O)OP(=O)(O)O)[C@@H](O)[C@H]1O (some centres undefined)
half-life [18]: 11 days | degraded at 120 h, 2000 µM [6]: 25%

O=c1ccn([C@@H]2O[C@H](COP(=O)(O)OP(=O)(O)O)[C@@H](O)[C@H]2O)c(=O)[nH]1 [URIDINE_DIPHOSPHATE]
degraded at 672 h, 2000 µM [19]: 7%
